Assay results reported in the RNAGym collection of RNA variant scans (doi:10.1126/science.aae0568).
This sample holds only a part of the variants without activity.

B1: tRNA (parent)
chain: GUUCCGUUGGCGUAAUGGUAACGCGUCUCCCUCCUAAGGAGAAGACUGCGGGUUCGAGUCCCGUACGGAACG

Variants of: B1
Assay: yeast fitness relative to wild type (ratio to wild type); higher = fitter; tRNA-Arg(CCU), competitive growth, 37 C, YPD
Method in brief: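 A pool of Saccharomyces cerevisiae strains, each with a tRNA-Arg(CCU) gene variant at the native genomic locus, was competed in YPD at 37°C for 24 hours across six parallel replicates. The variants had been chemically synthesised at a 3% per-site mutation rate over 69 sites, and gene amplicons before and after competition were read by 100-nucleotide paired-end sequencing. Darwinian fitness relative to wild type rested on changes in genotype frequencies. Genotypes required ≥ 100 starting reads, and estimates < 0.5 were set to 0.5.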

Row | Variant | yeast fitness
1 | G12A G51A C61A | ≤ 0.5
2 | G12A G51C | 0.662
3 | G12A G51C C62A | ≤ 0.5
4 | G12A G52C | 0.668
5 | G12A G52C C55U A65U | ≤ 0.5
6 | G12A G56A | 0.975
7 | G12A G58C G63A | 0.615
8 | G12A G63C | 0.704
9 | G12A G67C | 0.848
10 | G12A G67U | 0.797
11 | G12A U13A A14G A21G C33U | ≤ 0.5
12 | G12A U13A A42C A70U | ≤ 0.5
13 | G12A U13A G41C A45C C66U | ≤ 0.5
14 | G12A U13A G67U | 0.537
15 | G12A U13C C27G C31U C34A | ≤ 0.5
16 | G12A U13C C33U C34U A42C G50A | ≤ 0.5
17 | G12A U13C C49G U59A | ≤ 0.5
18 | G12A U13C U26C G51A | ≤ 0.5
19 | G12A U13G | 0.869
20 | G12A U13G C61U G67C | 0.678
21 | G12A U13G U19C A21G C49U G52A U59G | 0.525
22 | G12A U13G U19C A21G G52A U59G | ≤ 0.5
23 | G12A U16A | 0.974
24 | G12A U16A G39C U54C C55U | ≤ 0.5

Row | Variant | yeast fitness
25 | G12A U16A U64G | ≤ 0.5
26 | G12A U16C C27A A70C | ≤ 0.5
27 | G12A U16C C27A U54A | ≤ 0.5
28 | G12A U16C C55G A65C | ≤ 0.5
29 | G12A U16G C49U G63A | 0.705
30 | G12A U16G G48A G68A | 0.705
31 | G12A U19A C31G C34U A57G | ≤ 0.5
32 | G12A U19A G41A A42G G58U G63C | ≤ 0.5
33 | G12A U19C A21U A45U G50A G68C A69U | ≤ 0.5
34 | G12A U19C C34G C66U A69U | 0.59
35 | G12A U19C G23A U32C A43C G48C U64C | ≤ 0.5
36 | G12A U19G | 0.893
37 | G12A U19G A20G U35C A40U | ≤ 0.5
38 | G12A U19G U35C A40U | 0.521
39 | G12A U19G U35C A40U C61A | ≤ 0.5
40 | G12A U26A C31G | 0.541
41 | G12A U26A C31U G48A | 0.711
42 | G12A U26A C46U | 0.543
43 | G12A U26C C27U C33A A45C C62G A69U | 0.553
44 | G12A U28A A40U | 0.647
45 | G12A U28A U54C | ≤ 0.5
46 | G12A U28C | 1.06
47 | G12A U28G | 0.607
48 | G12A U28G U35C | ≤ 0.5

Row | Variant | yeast fitness
49 | G12A U32A A40U G41C C46A G52A | ≤ 0.5
50 | G12A U32C A40C G51A | ≤ 0.5
51 | G12A U32C A40G | ≤ 0.5
52 | G12A U32C A43C A65U | ≤ 0.5
53 | G12A U35A A45C | 0.528
54 | G12A U35A G58A G68A | 0.561
55 | G12A U35C | 0.83
56 | G12A U35C C66U | 0.614
57 | G12A U35C G48C | ≤ 0.5
58 | G12A U47A G63A A69U | 0.554
59 | G12A U47G U53A C60A | ≤ 0.5
60 | G12A U54A | 0.679
61 | G12A U54C | 0.797
62 | G12A U59C | 0.993
63 | G12A U64C | 0.921
64 | G12C A14C A20U A21U C33A G48A C62U | ≤ 0.5
65 | G12C A14C C60G | 0.618
66 | G12C A14C G56C G58C | ≤ 0.5
67 | G12C A14C U26C A40G C66U A69U | 0.598
68 | G12C A14G | 0.793
69 | G12C A14G C22U U54C C61U | ≤ 0.5
70 | G12C A14G G25A G41C C61U G67A | 0.573
71 | G12C A14G G25A G41C G67A | ≤ 0.5
72 | G12C A14G G25A G41C U54G A65G G68U A70C | 0.545

Row | Variant | yeast fitness
73 | G12C A15C U19A C34U C49A A65U | ≤ 0.5
74 | G12C A15G C29U A42U U47C C62U | ≤ 0.5
75 | G12C A15U C24A C61U | ≤ 0.5
76 | G12C A15U C24A U54A C62U A65G G68A | ≤ 0.5
77 | G12C A15U G25A | 0.696
78 | G12C A20C | 0.699
79 | G12C A20C A43C | ≤ 0.5
80 | G12C A20C A43U | 0.632
81 | G12C A20C C27G A45G C66A | ≤ 0.5
82 | G12C A20C C31G C66A | ≤ 0.5
83 | G12C A20C C31G U64A | ≤ 0.5
84 | G12C A20C G50A C60U | 0.56
85 | G12C A20C U32A C33G | 0.536
86 | G12C A20C U47A A70G | 0.755
87 | G12C A20G C34U C49G | 0.711
88 | G12C A20U | 0.75
89 | G12C A20U C22A | 0.927
90 | G12C A20U C22G G50A | ≤ 0.5
91 | G12C A20U C30U C49U C55U C66U | 0.559
92 | G12C A20U C30U C55U C66U | 0.551
93 | G12C A20U C33U | 0.555
94 | G12C A20U G25A A36G C46A U54A A70U | ≤ 0.5
95 | G12C A21C C60A | ≤ 0.5
96 | G12C A21C U26C C60A C61A | ≤ 0.5

Row | Variant | yeast fitness
97 | G12C A21U C34U A42U U64A G68U | ≤ 0.5
98 | G12C A21U C34U A69C | ≤ 0.5
99 | G12C A36C | 0.518
100 | G12C A36C A37U | ≤ 0.5
101 | G12C A36C G50A | ≤ 0.5
102 | G12C A37C A40U C46U | 0.59
103 | G12C A37C A40U C46U G63A | ≤ 0.5
104 | G12C A37G G38A A45U | 0.506
105 | G12C A37G G38A A45U A70G | 0.567
106 | G12C A40C | 0.722
107 | G12C A40G | 0.683
108 | G12C A40G G58C C61G A65C | ≤ 0.5
109 | G12C A40U G48C G63A | ≤ 0.5
110 | G12C A42U | 0.698
111 | G12C A43C C61G | ≤ 0.5
112 | G12C A43G G63A | 0.556
113 | G12C A43U | 0.892
114 | G12C A45C | 0.75
115 | G12C A45U C61G | 0.528
116 | G12C A65C | 0.783
117 | G12C A65G | 0.783
118 | G12C A69C | 0.806
119 | G12C A69C A70U | 0.688
120 | G12C C22A | 1

Row | Variant | yeast fitness
121 | G12C C22G A40C | 1.03
122 | G12C C22G G23A A37C A43C C62G G63A C66G A69G | ≤ 0.5
123 | G12C C22G G23A C55A | ≤ 0.5
124 | G12C C22U A43C | 0.615
125 | G12C C22U A43C G68C | 0.556
126 | G12C C22U C31A C60G | ≤ 0.5
127 | G12C C22U U28A | 0.52
128 | G12C C22U U32C | 0.692
129 | G12C C22U U54C C61U G68A | ≤ 0.5
130 | G12C C24G | 0.622
131 | G12C C24G A40G | ≤ 0.5
132 | G12C C24G C27U A43U G67A | ≤ 0.5
133 | G12C C24G C60A | ≤ 0.5
134 | G12C C24G G51C C62A U64G | 0.59
135 | G12C C24U A40U | ≤ 0.5
136 | G12C C24U C46U C49G | ≤ 0.5
137 | G12C C24U C46U C49G C62A | ≤ 0.5
138 | G12C C24U C55U G68C | 0.55
139 | G12C C24U G48C G68A A69C | ≤ 0.5
140 | G12C C24U G67C | 0.536
141 | G12C C27A A37G C49U | ≤ 0.5
142 | G12C C27G A37G | ≤ 0.5
143 | G12C C27G C30G | ≤ 0.5
144 | G12C C27G G58A | ≤ 0.5

Row | Variant | yeast fitness
145 | G12C C27U | 0.805
146 | G12C C27U A69U | 0.599
147 | G12C C27U G50A | ≤ 0.5
148 | G12C C27U G58C A69C | 0.657
149 | G12C C29A | 0.684
150 | G12C C29A A45U G56A | ≤ 0.5
151 | G12C C29G C46G G51A G52A | ≤ 0.5
152 | G12C C29G G48C | ≤ 0.5
153 | G12C C29G G51A G68C | ≤ 0.5
154 | G12C C29U | 0.85
155 | G12C C29U G51A G56A G63C | 0.574
156 | G12C C29U G58U C61U | ≤ 0.5
157 | G12C C30A A42G | 0.562
158 | G12C C30G A37G U47G | ≤ 0.5
159 | G12C C30G A37U G41A G58C | 0.581
160 | G12C C30U A43G | 0.515
161 | G12C C30U C33G U47G | ≤ 0.5
162 | G12C C30U C34U A42G A57C | ≤ 0.5
163 | G12C C30U C66A | ≤ 0.5
164 | G12C C31G A65C | ≤ 0.5
165 | G12C C31G C33G G48A | 0.642
166 | G12C C31G C49G C55G A69U | 0.527
167 | G12C C31G G51A C55G A57G G68C | ≤ 0.5
